Results taken from ChEMBL document CHEMBL1212875, “Improved inhibition of the histone acetyltransferase PCAF by an anacardic acid derivative” (Bioorg Med Chem, 2010).
Calls of active or inactive are those of the source. The rule behind the calls is not given here.

Key:
[1] = molecular target: T1, Histone acetyltransferase KAT2B (Homo sapiens, UniProt Q92831); assay: Inhibition of human recombinant histone acetyltransferase PCAF by ELISA
Procedure, shortened: (§1)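 Indirect ELISA. Biotinylated histone H4 peptide (300 nM coating) captured on streptavidin wells. Recombinant human PCAF (240 nM solution) preincubated 15 min with inhibitor in 100 mM HEPES pH 7.4, 0.1% BSA, 0.16% Triton X-100. Reaction started with Ac-CoA (40 µM solution) for 15 min. Detection by anti-acetyl-Lys antibody, HRP secondary, TMB, A450. No-inhibitor wells = 100%, no-Ac-CoA = 0%. Triplicate; DMSO stocks.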

[2] = molecular target: T1, Histone acetyltransferase KAT2B; assay: Inhibition of […] in human HepG2 cells assessed as decrease in SAHA-induced histone H4 acetylation levels at 30 uM after 24 hrs by Western blotting; format: cell-based
Procedure, shortened: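 HepG2 cells in DMEM with 10% heat-inactivated FBS at 37 °C, 5% CO2; grown to ~70% confluency, FBS-starved 16 h, then treated 24 h with 5 µM SAHA plus inhibitor at sub-toxic concentrations. Histones extracted, ~5 µg resolved by SDS-PAGE, immunoblotted with anti-acetyl-histone H4; densitometry with Coomassie loading check. Levels relative to untreated cells (100%), mean ± SEM of three independent experiments.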
Target sequence in this assay (Q92831 whole entry, looked up): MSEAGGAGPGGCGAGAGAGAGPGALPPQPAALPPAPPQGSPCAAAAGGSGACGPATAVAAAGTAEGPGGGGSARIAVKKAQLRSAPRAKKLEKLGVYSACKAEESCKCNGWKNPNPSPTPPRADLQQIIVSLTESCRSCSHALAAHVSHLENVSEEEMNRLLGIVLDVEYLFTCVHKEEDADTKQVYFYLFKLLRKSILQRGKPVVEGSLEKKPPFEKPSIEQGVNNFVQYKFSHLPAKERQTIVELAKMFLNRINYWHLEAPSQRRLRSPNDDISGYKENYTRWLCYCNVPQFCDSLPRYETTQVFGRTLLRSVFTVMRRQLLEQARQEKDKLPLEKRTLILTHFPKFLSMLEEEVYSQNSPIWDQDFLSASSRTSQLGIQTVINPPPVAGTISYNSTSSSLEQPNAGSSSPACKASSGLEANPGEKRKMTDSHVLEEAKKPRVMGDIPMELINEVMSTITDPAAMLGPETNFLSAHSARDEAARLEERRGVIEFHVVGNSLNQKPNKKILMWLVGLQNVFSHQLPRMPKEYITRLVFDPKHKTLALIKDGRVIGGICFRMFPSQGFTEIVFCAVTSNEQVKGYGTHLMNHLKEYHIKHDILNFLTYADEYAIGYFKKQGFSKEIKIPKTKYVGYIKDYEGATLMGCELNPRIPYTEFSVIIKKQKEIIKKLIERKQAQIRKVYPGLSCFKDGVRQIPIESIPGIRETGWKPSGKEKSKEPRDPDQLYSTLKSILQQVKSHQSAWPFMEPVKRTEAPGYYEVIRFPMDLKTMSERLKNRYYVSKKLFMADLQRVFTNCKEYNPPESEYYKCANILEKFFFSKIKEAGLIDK

[3] = molecular target: T1, Histone acetyltransferase KAT2B; assay: Inhibition of histone acetyltransferase PCAF in human HepG2 cells assessed as decrease in SAHA-induced histone H4 acetylation levels at 60 uM after 24 hrs by Western blotting
Target sequence in this assay (Q92831 whole entry, looked up): as above

[4] = molecular target: T1, Histone acetyltransferase KAT2B; assay: Inhibition of human recombinant […] at 1 mM by ELISA; procedure, shortened: as §1
Target sequence in this assay (Q92831 whole entry, looked up): as above

Row | SMILES | inhibition [1] | other results
1 | CCCCCOc1ccc(/C=C\c2cccc(O)c2C(=O)O)cc1 |  | IC50 [1]: 662 µM; inhibition [2]: Active; inhibition [3]: Active
2 | CCCCCCCCCCCCCCOc1cccc(O)c1C(=O)O | Active | 
3 | CCCCCCCCCCCCCCCc1cc(O)cc(O)c1C(=O)O | Active | 
4 | CCCCCCCCCCc1cccc(O)c1C(=O)O | Active | 
5 | CCCCCCCCCCc1cc(O)cc(O)c1C(=O)O | Active | 
6 | C=CC/C=C\C/C=C\CCCCCCCc1cccc(O)c1C(=O)O [ANACARDIC ACID] | Active | inhibition [4]: 40%; IC50 [1]: 1000 µM; inhibition [2]: Active; inhibition [3]: Active
7 | O=C(O)c1c(O)cccc1OCc1ccccc1 |  | inhibition [4]: 20%

Further lines, with some results ahead:

Row | inhibition [1] | SMILES | other results
8 | Active | COc1ccccc1OCCCc1cccc(O)c1C(=O)O | 
9 | Active | CCCCCOc1ccc(CCc2cccc(O)c2C(=O)O)cc1 | 
10 | Active | CCCCCCCc1ccc(CCc2cccc(O)c2C(=O)O)cc1 | 
